Laboratory results taken from ChEMBL document CHEMBL3414524, “Synthesis, carbonic anhydrase inhibition and cytotoxic activity of novel chromone-based sulfonamide derivatives” (Eur J Med Chem, 2015).

Assays:
A549 [1] = assay: Cytotoxicity against human A549 cells after 72 hrs by sulforhodamine B assay; format: functional, cell-based; settings: A549, 72 h
Summary of the method: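 Cells in log phase were plated at 1000-2000 cells/well. After 24 h they were exposed to a range of concentrations for 72 h, then fixed with 10% TCA for 1 h at 4 °C. Staining used 0.4% SRB in 1% acetic acid for 10 min at room temperature, with the dye solubilized in Tris-HCl and OD read at 564 nm. IC50 came from a Boltzmann sigmoidal nonlinear fit, as the mean of three separate experiments.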

MCF7 [2] = assay: Cytotoxicity against human MCF7 cells after 72 hrs by sulforhodamine B assay; format: functional, cell-based; settings: MCF7, 72 h
Summary of the method: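 Cells in log phase were plated at 1000-2000 cells/well. After 24 h they were exposed to a range of concentrations for 72 h, then fixed with 10% TCA for 1 h at 4 °C. IC50 came from a Boltzmann sigmoidal nonlinear fit, as the mean of three separate experiments.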

Carbonic anhydrase 1 = Carbonic anhydrase 1 (Homo sapiens, UniProt P00915); assay: Inhibition of human cytosolic form of carbonic anhydrase-1 assessed as CO2 hydration activity incubated for 15 mins prior to testing by stopped flow method
Carbonic anhydrase 9 = Carbonic anhydrase 9 (Homo sapiens, UniProt Q16790); assay: Inhibition of human membrane associated form of carbonic anhydrase-9 assessed as CO2 hydration activity incubated for 15 mins prior to testing by stopped flow method
Carbonic anhydrase 2 = Carbonic anhydrase 2 (Homo sapiens, UniProt P00918); assay: Inhibition of human cytosolic form of carbonic anhydrase-2 assessed as CO2 hydration activity incubated for 15 mins prior to testing by stopped flow method
Carbonic anhydrase 12 = Carbonic anhydrase 12 (Homo sapiens, UniProt O43570); assay: Inhibition of human membrane associated form of carbonic anhydrase-12 assessed as CO2 hydration activity incubated for 15 mins prior to testing by stopped flow method
MCF7 [3] = assay: Induction of apoptosis in human MCF7 cells assessed as late apoptotic cells at 0.72 uM after 24 hrs by annexin V-FITC/propidium iodide staining-based flow cytometric analysis (reference value: 0.01%); format: functional
Summary of the method: (§1)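 Cells were seeded at 1 x 10^5 cells/ml and held 24 h at 37 °C in 5% CO2, then treated for a further 24 h. They were harvested with 0.25% trypsin, washed twice in Ca2+/Mg2+-free PBS and adjusted to 1 x 10^6 cells/ml. Staining with annexin V-FITC/PI ran 30 min in the dark at room temperature, in binding buffer, with flow cytometry within 1 h. Untreated cells served as control.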

MCF7 [4] = assay: Induction of apoptosis in human MCF7 cells assessed as necrotic cells at 0.72 uM after 24 hrs by annexin V-FITC/propidium iodide staining-based flow cytometric analysis (reference value: 1.58%); format: functional; summary of the method: as §1
A549 [5] = assay: Induction of apoptosis in human A549 cells assessed as late apoptotic cells at 0.5 uM after 24 hrs by annexin V-FITC/propidium iodide staining-based flow cytometric analysis relative to control; format: functional; summary of the method: as §1
MCF7 [6] = assay: Induction of apoptosis in human MCF7 cells assessed as early apoptotic cells at 0.72 uM after 24 hrs by annexin V-FITC/propidium iodide staining-based flow cytometric analysis relative to control; format: functional; summary of the method: as §1
A549 [7] = assay: Induction of apoptosis in human A549 cells assessed as necrotic cells at 0.5 uM after 24 hrs by annexin V-FITC/propidium iodide staining-based flow cytometric analysis (reference value: 2.04%); format: functional; summary of the method: as §1
A549 [8] = assay: Induction of apoptosis in human A549 cells assessed as early apoptotic cells at 0.5 uM after 24 hrs by annexin V-FITC/propidium iodide staining-based flow cytometric analysis (reference value: 1.9%); format: functional; summary of the method: as §1
MCF7 [9] = assay: Induction of apoptosis in human MCF7 cells assessed as viable cells at 0.72 uM after 24 hrs by annexin V-FITC/propidium iodide staining-based flow cytometric analysis (reference value: 98.41%); format: functional; settings: MCF7, 24 h, read-out: Activity; summary of the method: as §1
A549 [10] = assay: Induction of apoptosis in human A549 cells assessed as viable cells at 0.5 uM after 24 hrs by annexin V-FITC/propidium iodide staining-based flow cytometric analysis (reference value: 96.06%); format: functional; settings: A549, 24 h, read-out: Activity; summary of the method: as §1

Chain of Carbonic anhydrase 1 (P00915 whole entry): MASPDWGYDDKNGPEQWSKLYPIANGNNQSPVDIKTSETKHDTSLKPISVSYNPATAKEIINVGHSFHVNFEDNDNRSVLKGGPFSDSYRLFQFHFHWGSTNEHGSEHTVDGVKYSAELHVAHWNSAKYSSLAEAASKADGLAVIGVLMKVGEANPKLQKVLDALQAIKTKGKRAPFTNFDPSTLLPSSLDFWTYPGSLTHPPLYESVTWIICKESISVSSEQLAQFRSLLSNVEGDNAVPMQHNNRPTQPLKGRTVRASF
Chain of Carbonic anhydrase 12 (O43570 whole entry): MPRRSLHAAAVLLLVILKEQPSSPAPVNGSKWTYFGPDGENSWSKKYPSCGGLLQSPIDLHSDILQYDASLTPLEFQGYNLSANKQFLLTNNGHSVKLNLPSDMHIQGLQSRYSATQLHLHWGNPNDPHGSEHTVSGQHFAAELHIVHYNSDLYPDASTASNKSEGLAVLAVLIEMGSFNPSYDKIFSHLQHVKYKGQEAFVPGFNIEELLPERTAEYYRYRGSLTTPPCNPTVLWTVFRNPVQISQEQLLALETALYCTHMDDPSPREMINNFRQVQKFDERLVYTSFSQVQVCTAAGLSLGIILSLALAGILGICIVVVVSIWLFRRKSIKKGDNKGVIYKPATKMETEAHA

SMILES | IC50 (A549 [1]) [µM] | IC50 (MCF7 [2]) [µM] | Ki (Carbonic anhydrase 1) [µM] | Ki (Carbonic anhydrase 9) [µM] | other results
CCOC1Oc2ccccc2C(=O)/C1=C/Nc1ccc(S(=O)(=O)Nc2ncccn2)cc1 (centres undefined) | > 100 | 30.1 |  |  | 
O=C1/C(=C/c2coc3ccccc3c2=O)N=C(c2ccccc2)N1c1ccc(S(=O)(=O)Nc2nccs2)cc1 | 88.4 | 88.5 |  |  | 
O=c1c(CNc2ccc(S(=O)(=O)Nc3nccs3)cc2)coc2ccccc12 | 25.6 | 58.6 |  |  | 
Cc1cc(C)nc(NS(=O)(=O)c2ccc(NCc3coc4ccccc4c3=O)cc2)n1 | 55.8 | 93.6 |  |  | 
CCOC1Oc2ccccc2C(=O)/C1=C/Nc1ccc(S(=O)(=O)Nc2nccs2)cc1 (centres undefined) | > 100 | 48.6 | > 10 | 0.0199 | Ki (Carbonic anhydrase 2): > 10 µM
O=C1/C(=C/c2coc3ccccc3c2=O)N=C(c2ccccc2)N1c1ccc(S(=O)(=O)Nc2ccccn2)cc1 | > 100 | > 100 |  |  | 
Cc1cc(NS(=O)(=O)c2ccc(N3C(=O)/C(=C/c4coc5ccccc5c4=O)N=C3c3ccc(Cl)cc3)cc2)no1 | > 100 | > 100 |  |  | 
O=C1/C(=C/c2coc3ccccc3c2=O)N=C(c2ccc(Cl)cc2)N1c1ccc(S(=O)(=O)Nc2ncccn2)cc1 | 59 | > 100 |  |  | 
O=C1/C(=C/c2coc3ccccc3c2=O)N=C(c2ccc(Cl)cc2)N1c1ccc(S(=O)(=O)Nc2ccccn2)cc1 | > 100 | > 100 |  |  | 
O=C1/C(=C/c2coc3ccccc3c2=O)N=C(c2ccc(Cl)cc2)N1c1ccc(S(=O)(=O)Nc2nccs2)cc1 | > 100 | > 100 |  |  | 
Cc1cc(NS(=O)(=O)c2ccc(NCc3coc4ccccc4c3=O)cc2)no1 | 59.7 | 34.5 | > 10 | 0.0321 | Ki (Carbonic anhydrase 2): > 10 µM
NS(=O)(=O)c1ccc(NC2=NC(=O)/C(=C\c3coc4ccccc4c3=O)S2)cc1 | 2.23 | 8.91 | 0.399 | 0.0143 | 
O=C1N=C(Nc2ccc(S(=O)(=O)Nc3ccccn3)cc2)S/C1=C/c1coc2ccccc2c1=O | > 100 | 47.1 | > 10 | 0.0256 | 
CCOC1Oc2ccccc2C(=O)/C1=C/Nc1ccc(S(=O)(=O)Nc2ccccn2)cc1 (centres undefined) | 39.1 | 28.8 | > 10 | 0.0209 | Ki (Carbonic anhydrase 12): 0.062 µM; Ki (Carbonic anhydrase 2): > 10 µM
O=C1N=C(Nc2ccc(S(=O)(=O)Nc3ncccn3)cc2)S/C1=C/c1coc2ccccc2c1=O | > 100 | 82.6 | > 10 | 0.0247 | Ki (Carbonic anhydrase 2): > 10 µM
Cc1cc(C)nc(NS(=O)(=O)c2ccc(N3C(=O)/C(=C/c4coc5ccccc5c4=O)N=C3c3ccc(Cl)cc3)cc2)n1 | 52.6 | 93.9 |  |  | 

SMILES | IC50 (A549 [1]) [µM] | IC50 (MCF7 [2]) [µM] | Ki (Carbonic anhydrase 1) [µM] | Ki (Carbonic anhydrase 9) [µM] | other results
CCOC1Oc2ccccc2C(=O)/C1=C/Nc1ccc(S(N)(=O)=O)cc1 (centres undefined) | 33.4 | 22.2 |  |  | 
Cc1cc(NS(=O)(=O)c2ccc(NC3=NC(=O)/C(=C\c4coc5ccccc5c4=O)S3)cc2)no1 | > 100 | > 100 |  |  | 
O=c1c(CNc2ccc(S(=O)(=O)Nc3ccccn3)cc2)coc2ccccc12 | > 100 | > 100 |  |  | 
CCOC1Oc2ccccc2C(=O)/C1=C/Nc1ccc(S(=O)(=O)Nc2nc(C)cc(C)n2)cc1 (centres undefined) | 36.4 | 45.6 | > 10 | 0.0376 | Ki (Carbonic anhydrase 2): > 10 µM
O=C1N=C(Nc2ccc(S(=O)(=O)Nc3nccs3)cc2)S/C1=C/c1coc2ccccc2c1=O | > 100 | > 100 |  |  | 
NS(=O)(=O)c1ccc(N2C(=O)/C(=C/c3coc4ccccc4c3=O)N=C2c2ccc(Cl)cc2)cc1 | 13.8 | 24.3 | > 10 | 0.0184 | 
Cc1cc(C)nc(NS(=O)(=O)c2ccc(N3C(=O)/C(=C/c4coc5ccccc5c4=O)N=C3c3ccccc3)cc2)n1 | 63.2 | 99.7 |  |  | 
O=C1/C(=C/c2coc3ccccc3c2=O)N=C(c2ccccc2)N1c1ccc(S(=O)(=O)Nc2ncccn2)cc1 | 40.5 | > 100 |  |  | 
O=c1c(CNc2ccc(S(=O)(=O)Nc3ncccn3)cc2)coc2ccccc12 | 85.2 | > 100 |  |  | 
Cc1cc(NS(=O)(=O)c2ccc(N3C(=O)/C(=C/c4coc5ccccc5c4=O)N=C3c3ccccc3)cc2)no1 | > 100 | 30 | > 10 | 0.0252 | 
CCOC1Oc2ccccc2C(=O)/C1=C/Nc1ccc(S(=O)(=O)Nc2cc(C)on2)cc1 (centres undefined) | 57.2 | 25.8 | > 10 | 0.0238 | Ki (Carbonic anhydrase 2): > 10 µM
COc1cccc2c1C(=O)c1c(O)c3c(c(O)c1C2=O)C[C@@](O)(C(=O)CO)C[C@@H]3O[C@H]1C[C@H](N)[C@H](O)[C@H](C)O1 [DOXORUBICIN] | 26.8 |  |  |  | 
NS(=O)(=O)c1ccc(NCc2coc3ccccc3c2=O)cc1 | 0.5 | 0.72 |  | 0.0298 | Activity (MCF7 [3]): 0.72%; Activity (MCF7 [4]): 0%; Activity (A549 [5]): 1.64%; Activity (MCF7 [6]): 94.12%; Activity (A549 [7]): 0.06%; Activity (A549 [8]): 74.77%; viability at 0.72 µM (MCF7 [9]): 5.16%; viability at 0.5 µM (A549 [10]): 23.5%
NS(=O)(=O)c1ccc(N2C(=O)/C(=C/c3coc4ccccc4c3=O)N=C2c2ccccc2)cc1 | 1.73 | 11.5 | 8 | 0.023 | 
Cc1cc(C)nc(NS(=O)(=O)c2ccc(NC3=NC(=O)/C(=C\c4coc5ccccc5c4=O)S3)cc2)n1 | > 100 | > 100 |  |  | 
